Results reported in ChEMBL document CHEMBL1124959, “Synthesis of peptidyl fluoromethyl ketones and peptidyl alpha-keto esters as inhibitors of porcine pancreatic elastase, human neutrophil elastase, and rat and human neutrophil cathepsin G” (J Med Chem, 1990).
Peptide text beside a SMILES is read from it. * marks the point of attachment. Dansyl = CN(C)c1cccc2c(S(=O)(=O)*)cccc12; MeOSuc = COC(=O)CCC(=O)*; Cbz = O=C(OCc1ccccc1)*; Boc = CC(C)(C)OC(=O)*; CF3 = FC(F)(F)*

Target: T1, Pancreatic elastase (Sus scrofa, UniProt P08419+P00772)
Experiment: Binding affinity against porcine pancreatic Elastase
Assay type: protein assay
Procedure, shortened: (§1)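 Porcine pancreatic elastase was followed spectrophotometrically at 410 nm, 37 °C, with Suc-Ala-Pro-Ala-p-nitroanilide in pH 8.0 buffer (0.1 M NaCl, 0.01 M HEPES, 0.01 M Tris, 0.1% PEG 6000). Paired runs were done: enzyme added last, or enzyme preincubated with inhibitor before substrate. Only data up to 10% substrate consumption were used. K_i* came from steady-state rates fitted to competitive inhibition.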

Ki [nM]	Compound
690	CC(=O)N1CCC[C@H]1C(=O)N[C@@H](C)C(=O)N1CCC[C@H]1C(=O)N[C@@H](C)C(=O)C(=O)O
800	CC(=O)N1CCC[C@H]1C(=O)N[C@@H](C)C(=O)N1CCC[C@H]1C(=O)N[C@@H](C)C=O (Ac-PAPA-aldehyde)

Target: T2, Neutrophil elastase (Homo sapiens, UniProt P08246)
T2 sequence (P08246 whole entry): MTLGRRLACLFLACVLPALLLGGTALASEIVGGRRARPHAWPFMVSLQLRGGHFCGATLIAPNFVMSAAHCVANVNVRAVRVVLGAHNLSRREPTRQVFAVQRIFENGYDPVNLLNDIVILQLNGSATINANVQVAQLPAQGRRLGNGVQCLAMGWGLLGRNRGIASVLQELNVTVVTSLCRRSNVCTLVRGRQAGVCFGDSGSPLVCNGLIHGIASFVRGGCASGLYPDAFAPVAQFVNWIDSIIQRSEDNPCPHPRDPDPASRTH
Experiment: Binding affinity against human Elastase for less active diasteriomer
Procedure, shortened: (§2)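 Human neutrophil elastase purified from purulent sputum. Activity was read at 410 nm (p-nitroaniline) at 37 °C with MeO-Suc-Ala-Ala-Pro-Val-p-nitroanilide in 0.1 M NaCl, 0.01 M HEPES, 0.01 M Tris, 0.1% PEG 6000, pH 8.0, 1.25% DMSO. Paired assays were run, one adding enzyme last and one preincubating enzyme with inhibitor. Data were limited to ≤10% substrate use. Steady-state K_i* came from the competitive inhibition equation.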

Ki [nM]	Compound
110	CC(C)[C@H](NC(=O)[C@@H]1CCCN1C(=O)[C@H](C)NC(=O)[C@H](C)NS(=O)(=O)c1cccc2c(N(C)C)cccc12)C(=O)C(F)(F)F (Dansyl-AAPV-CF3)

Target: T1, Pancreatic elastase
Experiment: Binding affinity for porcine Elastase
Assay type: protein assay
Procedure, shortened: as §1

Compound	Ki [nM]
COC(=O)CCC(=O)NCCCC[C@H](NS(=O)(=O)C12CC3CC(CC(C3)C1)C2)C(=O)N1CCC[C@H]1C(=O)N[C@H](C(=O)C(F)(F)F)C(C)C	15
CCOC(=O)C(=O)[C@H](C)NC(=O)[C@H](C)NC(=O)[C@H](C)NC(=O)[C@H](C)NC(=O)OCc1ccccc1	140
COC(=O)C(=O)[C@H](C)NC(=O)[C@@H]1CCCN1C(=O)[C@H](C)NC(=O)[C@@H]1CCCN1C(C)=O	29
COC(=O)CCC(=O)N[C@@H](C)C(=O)N[C@@H](C)C(=O)N1CCC[C@H]1C(=O)N[C@H](C(=O)C(=O)OC)C(C)C	680
CC(=O)N[C@@H](C)C(=O)N[C@@H](C)C(=O)N1CCC[C@H]1C(=O)N[C@@H](C)C(=O)C(F)(F)F (Ac-AAPA-CF3)	150
CC(=O)N1CCC[C@H]1C(=O)N[C@@H](C)C(=O)N1CCC[C@H]1C(=O)N[C@@H](C)C(=O)C(F)(F)F (Ac-PAPA-CF3)	240
CC(C)[C@H](NC(=O)[C@@H]1CCCN1C(=O)[C@H](C)NC(=O)[C@H](C)NS(=O)(=O)c1cccc2c(N(C)C)cccc12)C(=O)C(F)(F)F (Dansyl-AAPV-CF3)	88

Continued, values first:

Ki [nM]	Compound
28000	COC(=O)CCC(=O)N[C@H](Cc1ccccc1)C(=O)N1CCC[C@H]1C(=O)N[C@H](C(=O)C(F)(F)F)C(C)C
9900	CCOC(=O)C(F)(F)C(=O)[C@@H](NC(=O)[C@@H]1CCCN1C(=O)[C@H](C)NC(=O)[C@H](C)NC(=O)CCC(=O)OC)C(C)C
32	CC(C)[C@H](NC(=O)[C@@H]1CCCN1C(=O)[C@H](C)NC(=O)[C@H](C)NC(=O)OC(C)(C)C)C(=O)C(F)(F)F (Boc-AAPV-CF3)
1800	CC(C)[C@H](NC(=O)[C@@H]1CCCN1C(=O)[C@H](Cc1ccccc1)NC(=O)OC(C)(C)C)C(=O)C(F)(F)F (Boc-Phe-Pro-Val-CF3)
33	COC(=O)CCC(=O)N[C@@H](C)C(=O)N[C@@H](C)C(=O)N1CCC[C@H]1C(=O)N[C@H](C(=O)C(F)(F)F)C(C)C (MeOSuc-AAPV-CF3)

Target: T3, Cathepsin G (Homo sapiens, UniProt P08311)
T3 sequence (P08311 whole entry): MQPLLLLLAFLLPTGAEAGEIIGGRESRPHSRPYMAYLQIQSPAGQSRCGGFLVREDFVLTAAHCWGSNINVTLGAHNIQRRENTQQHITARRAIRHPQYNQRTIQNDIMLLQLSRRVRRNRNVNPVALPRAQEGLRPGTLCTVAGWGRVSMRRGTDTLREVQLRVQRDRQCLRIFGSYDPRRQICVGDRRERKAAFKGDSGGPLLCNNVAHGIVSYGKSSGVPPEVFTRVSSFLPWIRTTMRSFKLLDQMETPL
Experiment: Binding affinity against human Cathepsin G
Procedure, shortened: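 Cathepsin G came from neutrophil granule extracts of sputum or, for rat, peritoneal lavage, extracted in 1 M NaCl/0.1% Brij 35 acetate buffer, pH 5.5. K_i = [I]/(v0/v1 − 1), using equilibrium velocity when binding was slow.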

Compound	Ki [nM]
CC(=O)N[C@@H](C)C(=O)N[C@@H](C)C(=O)N1CCC[C@H]1C(=O)N[C@@H](C)C(=O)C(F)(F)F (Ac-AAPA-CF3)	> 800000
CC(C)[C@H](NC(=O)[C@@H]1CCCN1C(=O)[C@H](C)NC(=O)[C@H](C)NS(=O)(=O)c1cccc2c(N(C)C)cccc12)C(=O)C(F)(F)F (Dansyl-AAPV-CF3)	> 600000

Further lines, results first:

Ki [nM]	Compound
1100	COC(=O)CCC(=O)N[C@H](C(=O)N1CCC[C@H]1C(=O)N[C@@H](Cc1ccccc1)C(=O)C(=O)OC)C(C)C
3000	COC(=O)CCC(=O)N[C@H](C(=O)N1CCC[C@H]1C(=O)N[C@@H](Cc1ccccc1)C(=O)C(F)(F)F)C(C)C (MeOSuc-Val-Pro-Phe-CF3)

Target: Chymotrypsinogen B (Homo sapiens, UniProt P17538)
Sequence (P17538 34-164 limits assumed, other chains not shown): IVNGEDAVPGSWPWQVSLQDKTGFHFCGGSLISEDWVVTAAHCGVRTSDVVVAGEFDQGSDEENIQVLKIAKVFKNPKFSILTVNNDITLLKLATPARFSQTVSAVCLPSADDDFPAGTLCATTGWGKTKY
Sequence (P17538 167-263 limits assumed, other chains not shown): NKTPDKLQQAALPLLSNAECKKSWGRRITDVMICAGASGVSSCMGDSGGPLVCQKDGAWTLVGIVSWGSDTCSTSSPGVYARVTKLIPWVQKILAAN
Experiment: Binding affinity against alpha-chymotrypsin

Ki [nM]	Compound
79	COC(=O)CCC(=O)N[C@@H](C)C(=O)N[C@@H](C)C(=O)N1CCC[C@H]1C(=O)N[C@@H](Cc1ccccc1)C(=O)C(=O)OC
17	COC(=O)CCC(=O)N[C@@H](C)C(=O)N[C@@H](C)C(=O)N1CCC[C@H]1C(=O)N[C@@H](Cc1ccccc1)C(=O)C(F)(F)F (MeOSuc-AAPF-CF3)

Target: T2, Neutrophil elastase
Experiment: Binding affinity against human leukocyte Elastase

Ki [nM]	Compound
< 0.1	CC(C)[C@H](NC(=O)[C@H](CCCCNC(=O)OCc1ccccc1)NC(=O)OCc1ccccc1)C(=O)N1CCC[C@H]1C(=O)N[C@H](C(=O)C(F)(F)F)C(C)C (Cbz-K(Cbz)VPV-CF3)

Target: T2, Neutrophil elastase
Experiment: Binding affinity against human Elastase for more active diasteriomer

Ki [nM]	Compound
6.3	CC(C)[C@H](NC(=O)[C@@H]1CCCN1C(=O)[C@H](C)NC(=O)[C@H](C)NS(=O)(=O)c1cccc2c(N(C)C)cccc12)C(=O)C(F)(F)F (Dansyl-AAPV-CF3)

Target: T2, Neutrophil elastase
Experiment: Binding affinity against human Neutrophil Elastase
Procedure, shortened: as §2

Ki [nM]	Compound
66000	CC(=O)N1CCC[C@H]1C(=O)N[C@@H](C)C(=O)N1CCC[C@H]1C(=O)N[C@@H](C)C(=O)C(=O)O
